Laboratory results reported in ChEMBL document CHEMBL3400080, “Design, synthesis, optimization and antiviral activity of a class of hybrid dengue virus E protein inhibitors” (Bioorg Med Chem Lett, 2015).

Experiments:
dengue virus type 2 [1] = assay: Antiviral activity against DENV serotype 2 strain New Guinea C infected in african green monkey Vero cells assessed as reduction in production and release of infectious progeny virions after 2 hrs by virus yield-reduction assay; assay type: functional, organism-based
Procedure, shortened: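 Dose-response validation in virus-infected, compound-treated cells. Read-out was the amount of dengue viral RNA produced, quantified as a virus yield reduction. EC50 was derived from this.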

[2] = Cytotoxicity against DENV serotype 2 strain New Guinea C infected african green monkey Vero B cells by CPE-reduction assay; assay type: cell-based; conditions: chlorocebus sabaeus
[3] = Cytotoxicity against DENV serotype 2 strain New Guinea C infected african green monkey Vero B cells by virus yield-reduction assay; assay type: cell-based; conditions: chlorocebus sabaeus
dengue virus type 2 [4] = assay: Antiviral activity against DENV serotype 2 strain New Guinea C infected in african green monkey Vero-B cells assessed as inhibition of virus-induced cytopathic effect after 2 hrs by CPE-reduction assay; assay type: functional, organism-based
Procedure, shortened: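 Virus and compound mixed and pre-incubated together for 2 h at 37 °C before being added to cells. Co-addition without pre-incubation was also tested. Read-out was inhibition of virus-induced cytopathic effect (cell death). EC50 was taken from the dose-response.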

[5] = Selectivity index, CC50 for african green monkey Vero B cells to EC50 for DENV serotype 2 strain New Guinea C by CPE-reduction assay
[6] = Selectivity index, CC50 for african green monkey Vero B cells to EC50 for DENV serotype 2 strain New Guinea C by virus yield-reduction assay; assay type: toxicity, cell-based; conditions: read-out: Selectivity Index
Procedure, shortened: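 Selectivity index is CC50 divided by EC50. The EC50 comes from a dose-response measurement of the dengue virus RNA produced by virus-infected cells treated with compound (virus yield reduction).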

Yellow fever virus = assay: Antiviral activity against Yellow fever virus; assay type: functional, organism-based
dengue virus type 2 [7] = assay: Antiviral activity against DENV serotype 2 strain New Guinea C infected in BHK-21 cells assessed as inhibition of plaque formation after 2 hrs by plaque-reduction assay; assay type: functional, organism-based
Procedure, shortened: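 Dose-response effect on production of infectious dengue virus serotype 2 progeny, read as plaque formation. EC50 was derived from the plaque counts.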

SMILES | EC50 (dengue virus type 2 [1]) [µM] | CC50 [2] [µM] | CC50 [3] [µM] | EC50 (dengue virus type 2 [4]) [µM] | Selectivity Index [5] | selectivity ratio [6] | IC50 (Yellow fever virus) [µM] | inhibition (dengue virus type 2 [7]) | EC50 (dengue virus type 2 [7]; BHK-21, 2 h) [µM]
Oc1ccc(/C=N/Nc2nc(-c3ccc(-c4ccccc4)cc3)cs2)cc1 | 5.29 | > 135 | > 135 | 16.8 | >8 | > 25 | – | – | –
Nc1ccccc1SCc1csc(-c2ccc(Cl)cc2)n1 | – | – | – | – | – | – | 31 | – | –
COc1ccc(C2=NN(c3nc(-c4ccc(-c5ccccc5)cc4)cs3)C(c3ccc(O)cc3)C2)cc1 (stereo unspecified) | 18.6 | > 99 | 99.3 | 24.8 | >4 | 5 | – | – | –
Cc1nc(-n2nc(-c3ccccc3)cc2-c2ccccc2)sc1C(=O)/C=C/c1ccc(Cl)c(Cl)c1 | – | – | – | – | – | – | 51 | – | –
NC(=O)c1ncn([C@@H]2O[C@H](CO)[C@@H](O)[C@H]2O)n1 [RIBAVIRIN] | 47.9 | – | > 410 | – | – | > 9 | – | – | –
COc1ccc(C2=NN(c3nc(-c4ccc(Cl)cc4)cs3)C(c3ccc(O)c(OC)c3)C2)cc1 (stereo unspecified) | 7 | 2.4 | 54.6 | 0.79 | 3 | 8 | – | – | –
Oc1ccc(C2=NN(c3nc(-c4ccc(-c5ccccc5)cc4)cs3)C(c3ccccc3)C2)cc1 (stereo unspecified) | 8.44 | 79.2 | 86.8 | 13.2 | 6 | 10 | – | – | –
COc1ccc(/C(C)=N/Nc2nc(-c3ccc(-c4ccccc4)cc3)cs2)cc1 | 17.7 | 200 | 117 | 100 | 2 | 7 | – | – | –
C(=N\Nc1nc(-c2ccc(-c3ccccc3)cc2)cs1)/c1ccccc1 | 128 | > 141 | > 141 | 35.2 | >4 | > 1 | – | – | –
C/C(=N\Nc1nc(-c2ccc(Cl)cc2)cs1)c1ccc(O)cc1 | 1.32 | 145 | 125 | 5.8 | 25 | 95 | – | Dose-dependent effect | 1.39
C/C(=N\Nc1nc(-c2ccc(-c3ccccc3)cc2)cs1)c1ccc([N+](=O)[O-])cc1 | 12.2 | 82 | 70.8 | 41 | 2 | 6 | – | – | –
COc1ccc(C2=NN(c3nc(-c4ccc(-c5ccccc5)cc4)cs3)C(c3ccc(O)c(OC)c3)C2)cc1 (stereo unspecified) | 3.79 | 16.8 | 25.6 | 8.4 | 2 | 7 | – | – | –
